Like-named read-outs stand apart in the source and are kept apart here. Marks after values point to notes of the source that are not given here.
Legend:
[1] = format: in vivo, mice (C57BL/6J, C3H/HeJ)
In short: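 Oral gavage of 500 mg/kg in DMSO to C57BL/6J and C3H/HeJ mice (n=3–4/group), with sampling at 30 min under isoflurane. Marrow pellets were suspended in 50 mM sodium acetate pH 5 for 2 h on ice and centrifuged. Serum was acidified to pH 5 with HCl before HLB extraction and LC/MS. Marrow concentrations were corrected to pellet volume, assuming density 1.06 g/ml. Mean ± SEM.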

[2] = format: in vivo; details: C57BL/6J mice
RAW 264.7 cells = test: RAW 264.7 cell viability; format: cell-based, murine; details: at approximately 3 μM; data not shown
[3] = format: in vivo, mice (C57BL/6J, C3H/HeJ, mps/mps)
In short: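 Test compound dosed IP at 100 mg/kg in DMSO to 15-week female BL/6J, female HeJ and male mps/mps mice (n=3–5/group). Blood and marrow were taken under isoflurane at 20 min. Marrow pellets were resuspended in 50 mM sodium acetate pH 5 and held 2 h on ice, then supernatants were kept. Serum was acidified to pH 5, and aglycone and glucuronide were measured by HLB solid-phase extraction and LC/MS. Mean ± SEM.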

recombinant human KL = target: T1, recombinant human KL (Homo sapiens, UniProt Q9UEF7); test: GUSB-specificity of substrate deconjugation; format: biochemical; details: 37°C, 50 mM sodium acetate buffer pH 5
T1 sequence (Q9UEF7 34-1012): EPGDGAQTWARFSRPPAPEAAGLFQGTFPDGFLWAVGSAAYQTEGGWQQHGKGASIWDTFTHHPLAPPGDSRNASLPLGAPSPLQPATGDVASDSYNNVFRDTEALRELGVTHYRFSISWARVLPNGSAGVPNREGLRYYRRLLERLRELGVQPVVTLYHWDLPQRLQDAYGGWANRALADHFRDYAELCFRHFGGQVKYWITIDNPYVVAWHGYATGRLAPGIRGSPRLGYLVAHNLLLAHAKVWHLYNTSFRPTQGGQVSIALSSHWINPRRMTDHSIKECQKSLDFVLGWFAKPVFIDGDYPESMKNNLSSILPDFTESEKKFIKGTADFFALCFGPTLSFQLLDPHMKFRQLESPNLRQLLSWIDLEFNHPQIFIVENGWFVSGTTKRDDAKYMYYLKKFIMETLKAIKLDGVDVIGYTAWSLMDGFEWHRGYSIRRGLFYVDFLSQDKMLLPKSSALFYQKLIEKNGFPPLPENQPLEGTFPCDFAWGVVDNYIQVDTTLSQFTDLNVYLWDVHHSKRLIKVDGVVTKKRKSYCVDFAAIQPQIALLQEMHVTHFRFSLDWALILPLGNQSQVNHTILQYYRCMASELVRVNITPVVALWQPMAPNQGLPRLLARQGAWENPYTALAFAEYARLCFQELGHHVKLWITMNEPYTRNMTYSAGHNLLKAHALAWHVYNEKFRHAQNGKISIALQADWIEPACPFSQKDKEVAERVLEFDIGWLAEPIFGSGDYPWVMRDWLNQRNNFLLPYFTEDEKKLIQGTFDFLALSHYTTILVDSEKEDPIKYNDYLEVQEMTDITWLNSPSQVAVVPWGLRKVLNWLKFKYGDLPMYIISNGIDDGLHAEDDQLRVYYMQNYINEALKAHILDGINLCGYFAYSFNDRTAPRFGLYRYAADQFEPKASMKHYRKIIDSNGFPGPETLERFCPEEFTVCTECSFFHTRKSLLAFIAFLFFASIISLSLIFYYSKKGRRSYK
In short: (§1)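 Recombinant human GUSB, HPSE or KL, normalized to molarity, was incubated 30–60 min at 37°C in 50 mM sodium acetate pH 5 with 4-methylumbelliferyl-glucuronide or phenolphthalein-glucuronide at above-Km concentrations. Reactions were quenched. Product was quantified against 4-MU or phenolphthalein standard curves by fluorescence (Ex 360/Em 470 nm) or absorbance at 540 nm. Rates are given as nmol product per enzyme amount per min.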

recombinant human HPSE = target: T2, recombinant human HPSE (Homo sapiens, UniProt Q9Y251); test: GUSB-specificity of substrate deconjugation; format: biochemical; details: 37°C, 50 mM sodium acetate buffer pH 5
T2 sequence (Q9Y251 158-543 limits assumed): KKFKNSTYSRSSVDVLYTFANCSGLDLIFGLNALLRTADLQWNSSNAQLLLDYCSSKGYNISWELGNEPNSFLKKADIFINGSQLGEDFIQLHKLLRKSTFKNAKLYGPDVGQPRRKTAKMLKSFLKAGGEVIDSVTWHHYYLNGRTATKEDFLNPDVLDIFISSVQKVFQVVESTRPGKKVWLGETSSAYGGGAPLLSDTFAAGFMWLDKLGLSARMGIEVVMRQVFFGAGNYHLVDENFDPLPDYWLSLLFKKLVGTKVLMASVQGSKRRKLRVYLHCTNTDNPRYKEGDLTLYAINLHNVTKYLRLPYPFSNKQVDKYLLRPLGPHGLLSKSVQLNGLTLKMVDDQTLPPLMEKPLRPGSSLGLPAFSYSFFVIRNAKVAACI
T2 sequence (Q9Y251 36-109 limits assumed): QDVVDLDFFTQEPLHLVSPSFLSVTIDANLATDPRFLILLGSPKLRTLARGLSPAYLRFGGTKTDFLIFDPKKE
In short: as §1

recombinant human GUSB = target: T3, recombinant human GUSB (Homo sapiens, UniProt P08236); test: GUSB-specificity of substrate deconjugation; format: biochemical; details: 37°C, 50 mM sodium acetate buffer pH 5
T3 sequence (P08236 23-651): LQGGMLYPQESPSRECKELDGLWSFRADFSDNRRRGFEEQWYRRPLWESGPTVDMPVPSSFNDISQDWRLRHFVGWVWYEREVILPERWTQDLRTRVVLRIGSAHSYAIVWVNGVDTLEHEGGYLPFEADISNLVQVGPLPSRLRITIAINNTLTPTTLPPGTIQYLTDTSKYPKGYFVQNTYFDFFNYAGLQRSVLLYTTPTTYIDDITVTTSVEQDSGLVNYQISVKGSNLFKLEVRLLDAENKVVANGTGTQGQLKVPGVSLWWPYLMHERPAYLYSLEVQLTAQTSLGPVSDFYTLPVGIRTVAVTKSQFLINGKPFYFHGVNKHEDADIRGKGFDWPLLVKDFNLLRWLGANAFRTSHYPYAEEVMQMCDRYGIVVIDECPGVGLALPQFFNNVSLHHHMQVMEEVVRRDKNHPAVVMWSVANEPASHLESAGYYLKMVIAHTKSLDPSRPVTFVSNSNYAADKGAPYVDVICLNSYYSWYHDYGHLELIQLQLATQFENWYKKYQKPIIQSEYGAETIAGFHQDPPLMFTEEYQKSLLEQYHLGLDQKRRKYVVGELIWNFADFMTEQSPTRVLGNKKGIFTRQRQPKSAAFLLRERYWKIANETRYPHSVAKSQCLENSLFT
In short: as §1

GUSB [4] = target: T4, GUSB (Mus musculus, UniProt P12265); format: in vivo, C57BL/6J mice; details: SL 1 g/kg IP 1 h before oral curcumin 500 mg/kg
T4 sequence (P12265 23-648): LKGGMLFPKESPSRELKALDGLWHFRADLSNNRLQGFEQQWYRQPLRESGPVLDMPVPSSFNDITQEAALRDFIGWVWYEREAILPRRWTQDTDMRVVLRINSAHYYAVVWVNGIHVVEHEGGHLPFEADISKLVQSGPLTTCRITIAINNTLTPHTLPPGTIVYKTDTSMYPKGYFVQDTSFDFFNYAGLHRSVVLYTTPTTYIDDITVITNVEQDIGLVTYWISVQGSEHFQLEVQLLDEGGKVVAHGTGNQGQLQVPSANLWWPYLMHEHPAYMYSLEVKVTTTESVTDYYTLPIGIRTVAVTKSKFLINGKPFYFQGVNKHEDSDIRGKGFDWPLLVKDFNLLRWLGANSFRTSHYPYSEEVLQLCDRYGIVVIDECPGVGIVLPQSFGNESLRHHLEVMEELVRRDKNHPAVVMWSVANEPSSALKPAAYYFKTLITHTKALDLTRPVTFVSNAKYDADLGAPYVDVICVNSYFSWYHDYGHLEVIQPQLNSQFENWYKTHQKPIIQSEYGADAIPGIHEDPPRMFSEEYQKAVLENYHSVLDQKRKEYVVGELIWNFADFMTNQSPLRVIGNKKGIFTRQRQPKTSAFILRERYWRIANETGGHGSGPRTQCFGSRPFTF
In short: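 Mice were pretreated with saccharolactone (1 g/kg in saline, IP) 1 h before oral gavage of 500 mg/kg curcumin in DMSO. Serum (clotted 10 min RT, 8,000 g 10 min) and marrow were taken at 30 min. Marrow was resuspended in 50 mM sodium acetate pH 5 and held 2 h on ice. Aglycone curcumin and curcumin-glucuronide were measured by LC/MS after HLB extraction.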

GUSB [5] = target: T4, GUSB; format: biochemical, C57BL/6NJ mice; details: SL 10 mM, 10 μM curcumin-glucuronide, 2 h, 37°C
GUSB [6] = target: T4, GUSB; test: Ex vivo saccharolactone added to marrow suspensions from curcumin-treated mice; format: biochemical, C57BL/6J mice; details: 10 mM SL in sodium acetate buffer
In short: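 Female 4-week C57BL/6J mice were gavaged with 500 mg/kg oral curcumin in DMSO. Leg marrow was spun out (10,000 g, 15 s) at 30 min and resuspended in 50 mM sodium acetate pH 5 with or without 10 mM saccharolactone. It was held 2 h on ice, then supernatants were taken. Aglycone and glucuronide were quantified by LC/MS (HLB extraction, C18, SRM) as % of total curcumin. n=3–4/group.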

In the case of `COc1cc(/C=C/C(=O)CC(=O)/C=C/c2ccc(O)c(OC)c2)ccc1O` [aglycone curcumin, curcumin], the “Aglycone curcumin as share of total curcumin in perfusing serum” value ([1]; 30 min post oral dose, C57BL/6J) is reported as 0.1–0.2 % of total curcumin, the Concentration in serum ([1]; C3H/HeJ, 30 min after oral 500 mg/kg curcumin, mean (SEM)) is reported as “nd (≤0.01) μM” and the “Absolute and relative amounts of marrow aglycone curcumin lower in HeJ vs BL/6J” value ([1]; oral 500 mg/kg curcumin, 30 min) is reported as 59–65%. The “Aglycone curcumin as share of total curcumin in serum” value ([2]; 30 min post oral dose, n=11) was 0.24% ± 0.07%, the “Aglycone curcumin as share of total curcumin in lyophilized whole bone marrow” value ([2]; post oral dose, n=8) was 0.77% ± 0.21% and the “Effect on RAW 264.7 cell viability” value (RAW 264.7 cells) was “did not alter”. The “Aglycone curcumin as share of circulating total curcumin” value ([3]; BL/6J serum, IP curcumin) was < 4%, the “Aglycone curcumin as share of total in ex vivo bone marrow suspensions” value ([3]; BL/6J, IP curcumin) was 51 % of total and the “Bone marrow aglycone curcumin (% of total curcumin) lower vs BL/6J” value ([3]; HeJ mice, IP curcumin) was 73%. The “Bone marrow aglycone curcumin (% of total curcumin) decrease vs BL/6J” value ([3]; mps/mps mice, IP curcumin) was 88%, the “Increase of circulating curcumin concentrations vs BL/6J” value ([3]; mps/mps mice, IP curcumin) was 3.2 fold and the Concentration in serum ([3]; mps/mps, 20 min after IP 100 mg/kg curcumin, mean (SEM)) was 22.8 (6.9)^a,b μM.
For `Cc1cc(=O)oc2cc(O[C@@H]3O[C@H](C(=O)O)[C@@H](O)[C@H](O)[C@H]3O)ccc12` [glucuronidated 4-MU, 4-methylumbelliferyl-glucuronide], the “Rate of cleavage by KL” value (recombinant human KL; without effect) was < 0.007 nmol 4-MU/nmol enzyme/min, the “Rate of cleavage by HPSE” value (recombinant human HPSE; without effect) was < 0.007 nmol 4-MU/nmol enzyme/min and the “Rate of cleavage by GUSB” value (recombinant human GUSB) was 2.64 nmol 4-MU/pmol enzyme/min.
With `O=C1OC(c2ccc(O)cc2)(c2ccc(O[C@@H]3O[C@H](C(=O)O)[C@@H](O)[C@H](O)[C@H]3O)cc2)c2ccccc21` (stereo partly shown) [glucuronidated PheP, Phenolphthalein-glucuronide] the “Rate of cleavage by KL” value (recombinant human KL) was 1.0 nmol PheP/nmol enzyme/min, the “Rate of cleavage by HPSE” value (recombinant human HPSE) was 0.14 nmol PheP/nmol enzyme/min and the “Rate of cleavage by GUSB” value (recombinant human GUSB) was 23.5 nmol PheP/nmol enzyme/min.
With `O.O=C(O)[C@@H](O)[C@H]1OC(=O)[C@H](O)[C@H]1O` [saccharolactone, D-Saccharic acid 1,4-lactone monohydrate] the “Aglycone curcumin levels in marrow suspensions after in vivo inhibitor treatment” value (GUSB [4]) was “no longer detectable”, the “Effect on serum levels of aglycone curcumin” value (GUSB [4]; data not shown) was “unchanged” and the “Effect on deconjugation of GC in marrow-conditioned media” value (GUSB [5]) was “inhibitable”. For the same molecule, the “Aglycone curcumin in marrow suspensions with inhibitor added ex vivo” value (GUSB [6]) was “not detected”.

From publication PMC6528680 (Journal of natural products, 2019)
